Screens from PubChem.
An excerpt weighted towards active compounds, which were near 2.6% of everything screened.
SENP8 block-1: SENP8 (human) protease inhibition; inhibition, % at 20 µM; AID 602440; 0.64% of 360,000 active; Q96LD8; recombinant SENP8, Nedd8 substrate fluorescence; in the data active = inhibition mostly above about 40%, no sharp cut-off; inactive = mostly below about 27%
Target sequence (Q96LD8 whole entry, looked up): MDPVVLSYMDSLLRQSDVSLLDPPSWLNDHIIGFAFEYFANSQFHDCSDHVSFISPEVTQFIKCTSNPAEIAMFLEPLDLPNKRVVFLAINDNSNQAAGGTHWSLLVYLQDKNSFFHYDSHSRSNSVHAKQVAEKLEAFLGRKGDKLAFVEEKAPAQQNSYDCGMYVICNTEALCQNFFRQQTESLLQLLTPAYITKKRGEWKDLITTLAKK
SENP1 inh: inhibitors of human SENP1 SUMO protease catalytic domain. Q9P0U3. recombinant SENP1 catalytic domain, CyPet-SUMO1-YPet FRET cleavage. inhibition, % at 10 µM. 0.21% of 360,000 active. AID 624204;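 active = inhibition at least 30% at 10 µM, raw YFP signal under a set limit, fluorescence ratio 0.5 to 1.5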;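 note: 0% = enzyme with DMSO and 100% = no enzyme wells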
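system = hSENP1 catalytic domain, recombinant | reagent = SFCypet-SUMO1-SFYpet substrate at 25 nM | doses = one dose per compound, 10 µM, 0.5% DMSO | incubation = enzyme reaction for 50 min at room temperature, dark | measured by = FRET, CFP and YFP emission | controls = no-enzyme low, enzyme-DMSO high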
Platelet DG rel: platelet dense granule release activity. human platelet-rich plasma, SFLLRN dense granule ATP release, luminescence. inhibition, %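 (compounds screened at 7.5 µM in platelet-rich plasma)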. 0.22% of 300,000 active;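 active = mean replicate score, as percent of positive control, at or above 50; inconclusive = mean below 50 but at least one replicate at or above 50; inactive = mean and every replicate below 50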
SENP8 block-2: inhibitors of human SENP8 protease. Q96LD8. purified SENP8, Z-RLRGG-aminoluciferin cleavage, luminescence. inhibition, % at 10 µM. 1.2% of 330,000 active. AID 2540; in the data active = inhibition above about 50%
SENP7 block: SENP7 protease inhibition. Q9BQF6. recombinant SENP7, Z-RLRGG-aminoluciferin luminescence, 40 min. inhibition, % at 5 µM. 1.5% of 330,000 active;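 active = inhibition above about 50% at the single test dose, limit read from the data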;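 note: plate controls were DMSO with enzyme for no effect and no enzyme buffer wells for full effect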
Target sequence (Q9BQF6 706-1050 limits assumed): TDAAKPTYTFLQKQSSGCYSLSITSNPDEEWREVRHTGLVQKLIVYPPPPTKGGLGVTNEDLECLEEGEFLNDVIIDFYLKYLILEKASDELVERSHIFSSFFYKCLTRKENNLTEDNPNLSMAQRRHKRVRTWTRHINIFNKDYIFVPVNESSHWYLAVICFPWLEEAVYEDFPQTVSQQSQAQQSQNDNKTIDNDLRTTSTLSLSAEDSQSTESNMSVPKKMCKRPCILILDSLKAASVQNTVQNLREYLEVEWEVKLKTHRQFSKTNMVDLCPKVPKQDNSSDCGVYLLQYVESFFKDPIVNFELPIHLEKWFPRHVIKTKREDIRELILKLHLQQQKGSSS
SENP6 inh: inhibitors of human SENP6 protease; 1.8% of 330,000 active; inhibition, % at 10 µM; Recombinant SENP6 catalytic domain, aminoluciferin luminescence; Q9GZR1;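 active = inhibition above about 50% at the single tested dose, limit read from the data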;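 note: plate controls were DMSO wells with enzyme for no effect and DMSO wells lacking enzyme for full effect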
SENP8 confirm: human SENP8 inhibition, confirmed. shares compounds with SENP7 block. Recombinant SENP8, Z-RLRGG-aminoluciferin luminescence, 60 min. inhibition, % at 12.5 µM. 40% of 6,200 active;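 active = mean inhibition across replicates above about 50%, limit read from the data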
SENP6 conf: confirmation of human SENP6 protease inhibitors; shares compounds with SENP7 block; recombinant SENP6, Z-RLRGG-aminoluciferin luminescence; 58% of 6,200 active; inhibition, % at 12.5 µM; AID 488915
SENP7 confirm: confirmation of human SENP7 protease inhibitors; shares compounds with SENP7 block; recombinant SENP7, Z-RLRGG-aminoluciferin luminescence, 40 min; inhibition, % at 12.5 µM; 69% of 6,200 active
Casp3 select: caspase-3 inhibition (SENP selectivity assay) | inhibition, % at 12.5 µM | purified caspase-3, Z-DEVD-aminoluciferin luminescence, 60 min | shares compounds with SENP7 block | 60% of 6,200 active | AID 488918;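 active = mean inhibition above about 50%, limit read from the data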;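 note: plate controls were enzyme with DMSO for no effect and wells without caspase-3 for full effect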
SENP luc ctr: interferes with luciferase luminescence in SENP counter-screen; Pre-incubated SENP8/Z-RLRGG-aminoluciferin, luciferase luminescence interference; 39% of 6,200 active; shares compounds with SENP7 block; inhibition, % at 12.5 µM;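 active = mean inhibition above about 50% when retested at one dose, limit read from the data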;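 note: plate controls were DMSO wells with completed reaction for no effect and substrate without enzyme for full effect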
Starred values were filed as active, the others as inactive; i = inactive; ? = inconclusive; . = no result shown.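 Rule for the calls, unless noted: active = mean inhibition above about 50% in the one-dose retest (limit read from the data); inactive = the rest.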

SMILES	SENP8 block-1	SENP1 inh	Platelet DG rel	SENP8 block-2	SENP7 block	SENP6 inh	SENP8 confirm	SENP6 conf	SENP7 confirm	Casp3 select	SENP luc ctr
CN(C)c1ccc(-c2nc3ccccc3c(=O)[nH]2)cc1	i	-14	?	88*	95*	98*	41	95*	100*	89*	5
C=CCn1c(/N=C/c2ccc(N(C)C)cc2)nc2ccccc21	6	-32	1	71*	6	77*	81*	78*	94*	75*	85*
COc1cc(C=O)ccc1OCC(=O)Nc1ccccc1N1CCOCC1	6	-1	-1	-1	-9	12	.	.	.	.	.
O=c1[nH]c(-c2ccncc2)nc2ccccc12	0	-2	-3	-2	5	-6	.	.	.	.	.
Nc1nc(-c2nonc2N)no1	-1	-1	6	3	-2	-10	.	.	.	.	.
COc1ccccc1Oc1ccc(N/C=C/C(=O)c2ccco2)cc1	-197	-23	8	55*	57*	85*	88*	89*	100*	81*	76*
Cc1noc(C)c1C(=O)Nc1nc2ccc(Cl)cc2s1	-48	1	-13	95*	94*	96*	92*	96*	101*	93*	66*
COCC(=O)Nc1nc2ccc(C)cc2s1	2	0	0	30	58*	68*	67*	62*	88*	82*	64*
Clc1ccc(OCCN2CCOCC2)cc1Cl	19	1	3	4	10	9	.	.	.	.	.
N#CC(C#N)=NNc1ccc([N+](=O)[O-])cc1	24	14	9	74*	44	81*	11	82*	93*	61*	83*
O=C(Nc1cccc(Oc2c(F)c(F)c(F)c(F)c2F)c1)N1C[C@@H]2C[C@@H](C1)c1cccc(=O)n1C2	8	-2	-2	-5	-3	-22	.	.	.	.	.
COc1cccc(C(=O)Nc2nnc(SCC(=O)Nc3ccc(NC(C)=O)cc3)s2)c1	-30	1	4	55*	49	70*	32	61*	86*	67*	12
O=C(CN1C(=O)S/C(=C\C=C\c2ccccc2)C1=O)Nc1ccc(C(=O)O)cc1	-144	-3	-2	2	-6	15	.	.	.	.	.
Cn1cccc1/C=C1\SC(=S)N(Nc2ccccc2)C1=O	43*	-96	3	5	15	18	.	.	.	.	.
COc1ccc(C(=O)O/N=C(\N)c2ccc(Cl)cc2)cc1	18	4	4	45	68*	58*	45	42	84*	72*	42
CCCS(=O)(=O)N1CCC(C(=O)NCCCN(CC)c2cccc(C)c2)CC1	24	3	.	2	2	-3	.	.	.	.	.
c1csc(-c2nnc(-c3ccc(N4CCOCC4)cc3)o2)c1	-281	-11	2	11	52*	59*	-12	-2	30	32	16
Oc1ccc(C[C@@H]2CNCCN2CCc2cccc(F)c2)cc1	10	1	-2	-3	4	11	.	.	.	.	.
Cc1nc(NC(=O)c2cccs2)ccc1Br	-11	2	4	70*	81*	-14	82*	82*	95*	80*	70*
O=C1/C(=C/c2cccs2)Cc2ccccc21	7	0	18	84*	92*	91*	83*	91*	99*	87*	70*
CN(C)c1ccc(C(=O)/C=C/c2cccnc2)cc1	-22	-7	-3	-10	-8	-11	.	.	.	.	.
O=Cc1nccc2ccccc12	-9	-4	.	.	.	.	.	.	.	.	.
O=C(O)c1cccc(Nc2ncnc3c2cnn3-c2ccccc2)c1	-43	2	6	90*	90*	97*	95*	95*	101*	50	92*
Cc1cccc2cc(CN(Cc3cccs3)S(=O)(=O)c3ccc4c(c3)OCCO4)c(=O)[nH]c12	-141	1	19	4	8	4	.	.	.	.	.
CCCc1cc(C(=O)NC2CCCCC2)no1	16	3	0	-10	-4	-25	.	.	.	.	.
SMILES	SENP8 block-1	SENP1 inh	Platelet DG rel	SENP8 block-2	SENP7 block	SENP6 inh	SENP8 confirm	SENP6 conf	SENP7 confirm	Casp3 select	SENP luc ctr
Nc1ccc2c(c1)C(=O)c1ccccc1C2=O	9	2	-9	31	4	53*	55*	50*	80*	54*	8
CC(C)(C)N(NC(=O)Nc1ccc(Cl)cc1)C(=O)c1ccccc1	15	3	-22	-10	-5	-20	.	.	.	.	.
Cc1ccc(C(=O)OCC(=O)Nc2ccccc2Cl)c(O)c1	5	-1	-12	-18	66*	17	12	12	5	9	6
Cc1c(C(=O)Nc2ccccc2)csc1-c1ccccc1	22	3	30	60*	95*	57*	-27	42	84*	46	-4
Cc1ccc(-n2nnc(-c3cnc4ccccc4c3)n2)cc1	-5	-11	-1	26	79*	34	13	17	25	46	12
O=C(Nc1nc2ccccc2[nH]1)c1cccc([N+](=O)[O-])c1	5	-3	16	-13	26	2	.	.	.	.	.
O=C(Nc1ccc2[nH]c(=O)[nH]c2c1)Nc1ccc(F)cc1F	-1	-41	8	-9	-2	-11	.	.	.	.	.
COc1ccc(N=Cc2c(O)c3ccccc3oc2=O)cc1	-110	-35	3	33	90*	91*	70*	74*	84*	66*	49
COc1ccc(-c2nc3ccccc3c(=O)[nH]2)cc1	0	0	10	22	61*	52*	3	38	77*	37	0
CCOc1cc(C)c(Cl)cc1S(=O)(=O)N(CC)CC	15	1	3	63*	-5	3	4	10	11	3	4
Cc1nnc(SCc2ccccc2CSc2nnc(C)s2)s1	6	1	1	4	12	-10	.	.	.	.	.
CC(C)C(C(=O)NCC1CCCO1)N(C(=O)CNS(=O)(=O)c1ccccc1)c1ccc(F)cc1 (centres undefined)	10	0	-6	-3	-4	-11	.	.	.	.	.
